Data set [1] concerns Mus musculus. The data set is described as follows: Suppression of IMQ-induced psoriasis in C57 mouse assessed as reduction in spleen index at 60 mg/kg, ig administered once daily starting from day 3 post IMQ-challenge and measured 2 days post-last dose of IMQ. Type of data set: functional, organism-based. In short, it runs like this:
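IMQ-induced C57 mice (5% cream daily 7 days; i.g. daily from day 3 at the stated dose, n = 6). Spleen weighed per mouse at end of study.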

Data set [2] relates to J774. Description: Antiinflammatory activity in mouse J774 cells assessed as reduction in LPS-induced IL23 mRNA level by SYBR green dye-based quantitative PCR analysis. Type of data set: functional, cell-based. In short, it runs like this: (§1)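 LPS-stimulated J774 macrophages; mRNA quantified by qPCR using 4 µL cDNA plus 16 µL master mix per reaction. Mean ± SD of three biological replicates; significance by two-tailed Student's t-test against the model group.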

A short description of data set [3]: Elimination half life in monkey liver microsomes incubated for 10 mins followed by potassium phosphate buffer addition and measured after 5 to 60 mins by LC-MS/MS analysis. Type of data set: ADME, Macaca mulatta, Microsome. The conditions noted are these: rhesus monkey, read-out: beta t1/2. In short, it runs like this: (§2)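 Rat, dog, monkey or human liver microsomes pre-incubated with compound at 37 °C for 10 min; reaction started after pre-warming and stopped at 5, 15, 30, 60 min with chilled quench containing tolbutamide and labetalol. No-cofactor control in 100 mM potassium phosphate for 60 min. LC-MS/MS analysis; first-order fit: k = −slope, T1/2 = 0.693/k, CLint = k/microsomal protein concentration.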
In general terms: Liver microsomes are vesicles of endoplasmic reticulum, rich in cytochrome P450 enzymes.

The nature of data set [4]: Clearance in Sprague-Dawley rat at 1 mg/kg, iv administered as single bolus dose by LC-MS/MS analysis. Type of data set: ADME, organism-based. The conditions noted are these: in vivo.
Data set [5] concerns T-cell. Description: Antiinflammatory activity in mouse T cells assessed as inhibition of conA-induced induced T cell proliferation at 0.4 uM incubated for 48 hrs by CCK8 assay relative to control. Type of data set: functional.
Data set [6] is described as follows: Intrinsic hepatic clearance in monkey. Type of data set: ADME, Macaca mulatta. The conditions noted are these: rhesus monkey, in vivo. In short, it runs like this: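 Scaled from microsomal intrinsic clearance: CLint,in vitro × microsomal protein per g liver × liver weight per kg body weight.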
Data set [7] deals with Mitogen-activated protein kinase kinase kinase 14 (Mus musculus) (UniProt Q9WUL6). The data set is described as follows: Inhibition of NIK in mouse J774 cells assessed as reduction in LPS-induced IL6 mRNA level by SYBR green dye-based quantitative PCR analysis. Type of data set: cell-based. In short, it runs like this:
as §1

For data set [8], the system named is Mus musculus. The data set is described as follows: Suppression of epidermal and dermal cell proliferation in C57 mouse model of IMQ-induced psoriasis assessed as reduction in Ki67 expression in back skin psoriatic lesions at 120 mg/kg, ig administered starting from day 3 post IMQ-challenge and measured 2 days post-last dose of IMQ by immunohistochemical analysis relative to control. Type of data set: functional. The conditions noted are these: C57, topical. In short, it runs like this: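 C57 mice given 5% imiquimod cream on back skin q.d. for seven days. Gavage q.d. at 60 or 120 mg/kg from day 3, n = 6 per group. Back-skin frozen sections (6 µm) stained for Ki67 by IHC. % Ki67+ of total cells quantified and normalized to IMQ-only model group. Two-tailed t-test, mean ± SD.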

Data set [9] can be described thus: AUC (0 to infinity) in Sprague-Dawley rat at 1 mg/kg, iv administered as single bolus dose by LC-MS/MS analysis. Type of data set: ADME, organism-based. On the set-up: dose 1 mg/kg, time infinity, route intravenous. The conditions noted are these: in vivo. In short, it runs like this: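 Single IV bolus in SD rats, 3 per group, in DMSO:PEG200:saline 20:20:60 (v/v/v), 0.2 mg/mL. Plasma protein-precipitated with ACN containing internal standards, then quantified by LC-MS/MS. AUC0-∞ from concentration-time profiles by linear trapezoidal rule, noncompartmental analysis. Mean ± SD of three rats.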

The test system of data set [10] is Mus musculus. Description: Protection against IMQ-induced dermatitis in C57 mouse model of psoriasis assessed as reduction in invasive erythema at 60 to 120 mg/kg, ig administered once daily starting from day 3 post IMQ-challenge and measured 2 days post-last dose of IMQ. Type of data set: functional, organism-based. In short, it runs like this:
(§3)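 C57 mice given 5% imiquimod cream on the back once daily for 7 days; intragastric dosing 60 or 120 mg/kg once daily from day 3 to end, n = 6 per group. Dorsal skin phenotype assessed by imaging.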

A short description of data set [11]: Oral bioavailability in Sprague-Dawley rat at 10 mg/kg administered via gavage by LC-MS/MS analysis. Type of data set: ADME, organism-based. The conditions noted are these: in vivo.
Data set [12] has as its target Mitogen-activated protein kinase kinase kinase 14 (Mus musculus) (UniProt Q9WUL6). The data set is described as follows: Inhibition of NIK in mouse J774 cells assessed as reduction in LPS-induced TNFalpha mRNA level by SYBR green dye-based quantitative PCR analysis. Type of data set: cell-based. In short, it runs like this:
as §1

The subject of data set [13] is Mus musculus. The data set is described as follows: Protection against IMQ-induced dermatitis in C57 mouse model of psoriasis assessed as reduction in skin swelling at 60 to 120 mg/kg, ig administered once daily starting from day 3 post IMQ-challenge and measured 2 days post-last dose of IMQ. Type of data set: functional, organism-based. In short, it runs like this: as §3

For data set [14], the species on record is Homo sapiens. The data set is described as follows: Selectivity ratio of IC50 for human TRKC to IC50 for human NIK.
A short description of data set [15]: Tmax in Sprague-Dawley rat at 10 mg/kg, po administered via gavage by LC-MS/MS analysis. Type of data set: ADME, organism-based. The conditions noted are these: in vivo. In short, it runs like this:
(§4)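 SD rats, 3 per group. Single IV bolus at 1 mg/kg in DMSO:PEG200:saline 20:20:60 (0.2 mg/mL), or oral gavage at 10 mg/kg as suspension in 0.5% CMC-Na/0.2% Tween 80 (1 mg/mL). Plasma protein-precipitated with acetonitrile containing internal standards, then quantified by LC-MS/MS. Parameters derived by noncompartmental analysis. Mean ± SD.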

In data set [16] the target is Tyrosine-protein kinase JAK1 (Homo sapiens, UniProt P23458). Description: Inhibition of human JAK1 using poly[Glu:Tyr] (4:1) as substrate in presence of [gamma33P]ATP by hotspot assay.
Data set [17] in a line: Intrinsic clearance in monkey liver microsomes assessed as per mg of protein incubated for 10 mins followed by potassium phosphate buffer addition and measured after 5 to 60 mins by LC-MS/MS analysis. The conditions noted are these: rhesus monkey, read-out: CLH. Type of data set: ADME, Macaca mulatta, Microsome. In short, it runs like this:
as §2

Data set [18] has as its target Mitogen-activated protein kinase kinase kinase 14 (Homo sapiens, UniProt Q99558). Description: Inhibition of human NIK using myelin basic protein as substrate in presence of [gamma33P]ATP by hotspot assay.
The nature of data set [19]: Elimination half life in dog liver microsomes incubated for 10 mins followed by potassium phosphate buffer addition and measured after 5 to 60 mins by LC-MS/MS analysis. Type of data set: ADME, Canis lupus familiaris, Microsome. The conditions noted are these: read-out: beta t1/2. In short, it runs like this:
as §2

Data set [20] in a line: Elimination half life in rat liver microsomes incubated for 10 mins followed by potassium phosphate buffer addition and measured after 5 to 60 mins by LC-MS/MS analysis. The conditions noted are these: read-out: beta t1/2. Type of data set: ADME, Microsome. In short, it runs like this:
as §2

Data set [21] can be described thus: Volume of distribution in Sprague-Dawley rat at 1 mg/kg, iv administered as single bolus dose by LC-MS/MS analysis. Type of data set: ADME, organism-based. The conditions noted are these: in vivo. In short, it runs like this:
as §4

In data set [22] the test system is J774. The data set is described as follows: Antiinflammatory activity in mouse J774 cells assessed as inhibition of LPS-induced NO production at 1 uM preincubated for 2 hrs followed by LPS stimulation and measured after 22 hrs by Griess reagent based assay relative to control. Type of data set: functional. In short, it runs like this:
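J774 macrophages seeded at 2*10^4 cells/mL, 24 h at 37 °C 5% CO₂; compound in DMSO at 1 µM, 3 replicate wells, 2 h pre-incubation, then LPS at 1 ug/mL final for 22 h. Supernatant nitrite read with Griess reagent at 540 nm against a sodium nitrite standard curve. Inhibition % = (model − compound)/(model − control) NO ×100; mean ± SD, three independent experiments.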
(In general: Nitrite, measured by Griess reagent, commonly stands in for NO production.)

The species entered for data set [23] is Homo sapiens. The data set is described as follows: Selectivity ratio of IC50 for human ACK1 to IC50 for human NIK.
Data set [24] concerns Mus musculus. The data set is described as follows: Protection against IMQ-induced dermatitis in C57 mouse model of psoriasis assessed as reduction in roughness at 60 to 120 mg/kg, ig administered once daily starting from day 3 post IMQ-challenge and measured 2 days post-last dose of IMQ. Type of data set: functional, organism-based. In short, it runs like this:
as §3

Active and inactive are the calls of the source. The rule behind the calls is not given here.

In general, inhibition refers to the relative decrease from the control value, in per cent. The term clearance denotes a measure of how efficiently the substance is removed, as volume per time. For orientation: inhibition in vivo means the share of the control response that was lost under treatment. Broadly, the AUC(0-inf) is the area under the concentration-time curve extrapolated to infinity. A word on the bioavailability: it is the share of a dose that reaches the circulation, judged against a reference dose that is usually intravenous. In general, Tmax refers to the time at which the peak concentration occurs. A word on the IC50: it is the midpoint of a concentration-inhibition curve. Usually Vd stands for the apparent volume that relates the amount in the body to the concentration in plasma or blood.

Chain of Mitogen-activated protein kinase kinase kinase 14 (Mus musculus) (Q9WUL6 whole entry): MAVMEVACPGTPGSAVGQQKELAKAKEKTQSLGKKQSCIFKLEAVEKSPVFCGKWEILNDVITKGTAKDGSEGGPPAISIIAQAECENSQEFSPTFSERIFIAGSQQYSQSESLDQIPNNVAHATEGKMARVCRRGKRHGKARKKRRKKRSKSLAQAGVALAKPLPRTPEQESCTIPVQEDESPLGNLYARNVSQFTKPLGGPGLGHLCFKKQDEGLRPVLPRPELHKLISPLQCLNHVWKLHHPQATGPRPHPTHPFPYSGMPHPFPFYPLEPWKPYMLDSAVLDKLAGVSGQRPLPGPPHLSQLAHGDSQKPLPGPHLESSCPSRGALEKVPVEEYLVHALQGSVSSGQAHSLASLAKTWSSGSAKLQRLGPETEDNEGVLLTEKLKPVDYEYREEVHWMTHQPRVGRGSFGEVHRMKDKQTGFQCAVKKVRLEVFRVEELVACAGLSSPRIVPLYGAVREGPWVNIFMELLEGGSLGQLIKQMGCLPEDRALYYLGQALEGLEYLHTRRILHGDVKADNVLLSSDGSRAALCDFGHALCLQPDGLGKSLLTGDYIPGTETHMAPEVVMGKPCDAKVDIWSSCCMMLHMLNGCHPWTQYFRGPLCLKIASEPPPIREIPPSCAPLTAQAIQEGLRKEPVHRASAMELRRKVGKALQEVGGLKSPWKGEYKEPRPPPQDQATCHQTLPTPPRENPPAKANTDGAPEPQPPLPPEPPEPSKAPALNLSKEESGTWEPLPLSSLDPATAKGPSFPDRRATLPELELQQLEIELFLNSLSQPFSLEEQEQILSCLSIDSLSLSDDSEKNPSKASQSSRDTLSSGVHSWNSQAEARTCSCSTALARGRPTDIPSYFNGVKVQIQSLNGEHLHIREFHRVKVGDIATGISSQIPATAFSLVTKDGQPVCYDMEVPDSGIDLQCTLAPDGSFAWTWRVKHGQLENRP
Chain of Mitogen-activated protein kinase kinase kinase 14 (Q99558 whole entry): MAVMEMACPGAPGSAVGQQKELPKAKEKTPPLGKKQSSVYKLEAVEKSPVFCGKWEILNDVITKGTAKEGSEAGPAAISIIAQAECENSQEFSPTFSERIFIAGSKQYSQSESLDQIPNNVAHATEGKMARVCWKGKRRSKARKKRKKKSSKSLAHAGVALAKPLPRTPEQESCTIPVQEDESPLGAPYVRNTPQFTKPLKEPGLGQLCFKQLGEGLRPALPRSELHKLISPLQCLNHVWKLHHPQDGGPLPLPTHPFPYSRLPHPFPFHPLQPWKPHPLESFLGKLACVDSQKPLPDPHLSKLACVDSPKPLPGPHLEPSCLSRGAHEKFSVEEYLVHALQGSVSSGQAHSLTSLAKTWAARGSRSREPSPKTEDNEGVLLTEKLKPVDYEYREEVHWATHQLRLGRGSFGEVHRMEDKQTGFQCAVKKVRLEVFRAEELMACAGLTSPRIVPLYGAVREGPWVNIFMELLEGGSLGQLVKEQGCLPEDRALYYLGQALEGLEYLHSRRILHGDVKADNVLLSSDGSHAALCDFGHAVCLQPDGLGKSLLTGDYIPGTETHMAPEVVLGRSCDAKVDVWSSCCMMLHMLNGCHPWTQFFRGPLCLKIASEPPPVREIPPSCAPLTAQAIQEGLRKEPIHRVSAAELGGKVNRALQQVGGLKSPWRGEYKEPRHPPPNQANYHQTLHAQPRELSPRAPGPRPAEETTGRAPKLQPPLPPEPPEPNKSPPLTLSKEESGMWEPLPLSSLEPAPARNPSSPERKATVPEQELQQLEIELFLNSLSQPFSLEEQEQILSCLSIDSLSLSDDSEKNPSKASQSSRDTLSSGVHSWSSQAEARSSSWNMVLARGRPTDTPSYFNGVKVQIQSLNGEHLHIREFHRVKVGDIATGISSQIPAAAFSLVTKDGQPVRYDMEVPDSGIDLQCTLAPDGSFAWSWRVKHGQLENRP
Chain of Tyrosine-protein kinase JAK1 (P23458 whole entry): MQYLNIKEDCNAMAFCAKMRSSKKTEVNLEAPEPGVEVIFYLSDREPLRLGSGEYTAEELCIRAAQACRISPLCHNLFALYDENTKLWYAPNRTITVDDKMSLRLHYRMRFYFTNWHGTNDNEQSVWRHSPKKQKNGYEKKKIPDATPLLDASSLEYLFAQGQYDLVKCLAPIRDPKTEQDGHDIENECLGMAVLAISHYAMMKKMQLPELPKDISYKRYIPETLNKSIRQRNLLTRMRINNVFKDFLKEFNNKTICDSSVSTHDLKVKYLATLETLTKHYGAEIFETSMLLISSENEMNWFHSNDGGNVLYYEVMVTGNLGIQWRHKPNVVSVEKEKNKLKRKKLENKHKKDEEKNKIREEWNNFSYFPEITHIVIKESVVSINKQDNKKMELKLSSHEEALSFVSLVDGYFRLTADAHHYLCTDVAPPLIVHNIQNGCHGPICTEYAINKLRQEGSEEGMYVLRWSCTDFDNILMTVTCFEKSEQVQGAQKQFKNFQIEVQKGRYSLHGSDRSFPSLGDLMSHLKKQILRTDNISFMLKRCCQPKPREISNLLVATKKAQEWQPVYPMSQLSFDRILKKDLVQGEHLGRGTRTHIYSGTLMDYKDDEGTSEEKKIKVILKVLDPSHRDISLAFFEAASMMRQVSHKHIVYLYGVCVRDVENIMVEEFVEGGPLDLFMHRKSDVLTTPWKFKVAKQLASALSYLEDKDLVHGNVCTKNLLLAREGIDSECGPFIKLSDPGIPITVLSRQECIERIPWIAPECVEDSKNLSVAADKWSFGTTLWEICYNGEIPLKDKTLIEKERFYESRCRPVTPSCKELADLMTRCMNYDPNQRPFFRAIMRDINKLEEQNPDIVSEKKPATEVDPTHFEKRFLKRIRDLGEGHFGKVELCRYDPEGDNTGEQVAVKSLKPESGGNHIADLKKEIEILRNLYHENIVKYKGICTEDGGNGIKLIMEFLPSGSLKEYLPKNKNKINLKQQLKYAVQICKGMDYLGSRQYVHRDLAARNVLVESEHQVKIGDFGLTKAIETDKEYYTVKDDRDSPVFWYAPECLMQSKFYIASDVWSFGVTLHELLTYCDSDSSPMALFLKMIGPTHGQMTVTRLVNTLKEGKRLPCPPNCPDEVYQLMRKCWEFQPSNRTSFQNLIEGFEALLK

Take `CC(O)(C#Cc1ccc(N2CCOCC2)c(Nc2ncnc3[nH]ccc23)c1)c1nccs1` (racemic): the inhibition entry in data set [1], in data set [7] and in data set [12] was “Active” in each case. The outcome in data set [2], in data set [10], in data set [13] and in data set [24] was Active. Moreover, the half-life in data set [3] came out at 18 min; in [19], 32.4 min; in data set [20] it was 30.8 min. In addition, the clearance in data set [4] was 40.3 mL/min/kg. Further, in data set [5], the inhibition at 0.4 µM is 36%. The same molecule came in with a CLH in data set [6] of 111 mL/min/kg. Moreover, the inhibition in vivo at 120 mg/kg in data set [8] turned out to be 83%. In addition, the AUC(0-inf) in [9] turned out to be 419 ng·h/mL. Moreover, the bioavailability in data set [11] was 64%. The Ratio IC50 in data set [14] and in data set [23] was 4 to 20 in each case. Further, the Tmax in data set [15] worked out at 50 min. Also, the IC50 came out at 183 nM in data set [16] and 9.7 nM in data set [18]. Also, in data set [17], the microsomal CLint worked out at 76.8 µL/min/mg. The Vd in [21] is 2.73 L/kg. Moreover, in data set [22], the inhibition at 1 µM is 86.3%.

For the origin of these results see ChEMBL document CHEMBL4616671, “Identification of N-Phenyl-7H-pyrrolo[2,3-d]pyrimidin-4-amine Derivatives as Novel, Potent, and Selective NF-κB Inducing Kinase (NIK) Inhibitors for the Treatment of Psoriasis” (J Med Chem, 2020).
